ChEMBL document CHEMBL4014309, “Development of an Acrylate Derivative Targeting the NLRP3 Inflammasome for the Treatment of Inflammatory Bowel Disease” (J Med Chem, 2017)
Converted amounts (≈) assume the structure as drawn. The source made the active and inactive calls. No cut-off for these calls is given here.

Legend:
Mus musculus [1] = species on record: Mus musculus; test: Inhibition of NF-kB signaling pathway in C57BL/6 mouse bone marrow derived macrophages assessed as reduction in LPS-induced IL-6 gene expression at 10 to 100 uM preincubated for 30 mins followed by LPS stimulation measured after 4 hrs by qRT-PCR analysis
Method in brief: (§1)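 C57BL/6 bone marrow macrophages, differentiated with 20% L-cell medium, were preincubated with compound for 30 min. They were then left untreated or given LPS (1 ng/mL, 4 h). Tnfa, Il6 and Il1b expression was measured by quantitative RT-PCR as 2^-ΔΔCt.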

[2] = target: NACHT, LRR and PYD domains-containing protein 3 (Mus musculus) (UniProt Q8R4B8); test: Inhibition of NLRP3 inflammasome in LPS-primed C57BL/6 mouse bone marrow derived macrophages assessed as reduction in ATP-induced caspase-1 activation at 10 to 100 uM preincubated for 1 hr followed by stimulation with ATP measured after 30 mins by Western blot analysis
[3] = Cysteamine reactivity in PBS assessed as free compound level at pH 7.4 measured after 4 hrs by DTNB reagent based RP-UHPLC analysis
Method in brief: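 The compound was reacted with excess cysteamine in pH 7.4 phosphate buffer with CH3CN cosolvent at 37 °C. Remaining compound was followed by UHPLC over 4 h, sampled at 30 min, 60 min and 4 h, and expressed as percent of starting concentration.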

[4] = target: NACHT, LRR and PYD domains-containing protein 3 (Homo sapiens) (UniProt Q96P20); test: Irreversible inhibition of His-FLAG- tagged NLRP3-ATPase (unknown origin) at 100 uM preincubated for 55 mins followed by ATP addition measured after 40 mins by ADP-Glo assay
Method in brief: (§2)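 His-FLAG NLRP3 (105 ng/well) captured on anti-FLAG-coated, BSA-blocked wells for 3 h at 4 °C. Compound (100 µM final, 2% DMSO) preincubated 55 min at 37 °C. Wells were washed three times (or not washed), then ATP (250 µM) was added for 40 min at 37 °C. ADP was read by ADP-Glo. Equal protein loading was checked by anti-His ELISA.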

[5] = Solubility of the compound in PBS at 1.56 mg […] and pH 7.4 after 24 hrs by UHPLC-MS analysis; format: physicochemical
HEK293 = test: Cytotoxicity against HEK293 cells assessed as extracellular LDH level at 10 to 100 uM after 24 hrs; format: cell-based; settings: human, hek293, 24 h
Mus musculus [6] = species on record: Mus musculus; test: Inhibition of NF-kB signaling pathway in C57BL/6 mouse bone marrow derived macrophages assessed as reduction in LPS-induced TNFalpha gene expression at 10 to 100 uM preincubated for 30 mins followed by LPS stimulation measured after 4 hrs by qRT-PCR analysis; method in brief: as §1
Rattus norvegicus [7] = test: Antiinflammatory activity in DNBS-induced Sprague-Dawley rat colitis model assessed as attenuation of DNBS-induced decrease in colonic length administered ig as suspension in olive oil for 6 days simulatneously with 6 days of DNBS-challenge; format: functional
[8] = Cysteamine reactivity of the compound in PBS assessed as second order rate constant for free cysteamine release at 250 uM and pH 7.4 after 90 mins by DTNB reagent based RP-UHPLC analysis
Method in brief: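 Compound (250 µM) was mixed with equimolar cysteamine in pH 7.4 PBS containing 12.5% CH3CN at 37 °C. Free cysteamine was tracked with DTNB at several time points over 90 min. Second-order k2 came from 1/[CAM] = 1/[CAM]0 + kt, using 3–10 points per plot; mean ± SEM of ≥3 experiments.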

[9] = target: NACHT, LRR and PYD domains-containing protein 3 (Mus musculus) (UniProt Q8R4B8); test: Inhibition of NLRP3 inflammasome in LPS-primed C57BL/6 mouse bone marrow derived macrophages assessed as reduction in nigericin-induced pyroptosis at 10 to 100 uM preincubated for 1 hr followed by stimulation with ATP measured after 30 mins by LDH release assay
Method in brief: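 Bone marrow macrophages from C57BL/6 mice, differentiated with 20% L-cell medium, primed with LPS (1 µg/mL, 3 h). Test agent or vehicle was added for 1 h, then ATP (5 mM, 30 min) or nigericin (10 µM, 30 min). IL-1β in the medium was measured by ELISA. LDH in the medium was measured colorimetrically as % of total cellular LDH.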

Rattus norvegicus [10] = test: Anti-inflammatory activity in DNBS-induced Sprague-Dawley rat colitis model assessed as DNBS-induced TNFalpha levels in colon at 25 mg/kg/day, ig for 6 days simulatneously with 6 days of DNBS-challenge by ELISA (reference value: 5.9 +/- 0.6 pg/mg); format: functional
[11] = target: NACHT, LRR and PYD domains-containing protein 3 (Homo sapiens) (UniProt Q96P20); test: Irreversible inhibition of His-FLAG- tagged NLRP3-ATPase (unknown origin) at 100 uM preincubated for 55 mins followed by compound wash-out and ATP addition measured after 40 mins by ADP-Glo assay; method in brief: as §2
Rattus norvegicus [12] = test: Anti-inflammatory activity in DNBS-induced Sprague-Dawley rat colitis model assessed as DNBS-induced TNFalpha levels in colon at 50 mg/kg/day, ig for 6 days simulatneously with 6 days of DNBS-challenge by ELISA (reference value: 5.9 +/- 0.6 pg/mg); format: functional
[13] = target: NACHT, LRR and PYD domains-containing protein 3 (Homo sapiens) (UniProt Q96P20); test: Inhibition of NLRP3 in PMA-differentiated and LPS-primed human THP1 cells assessed as decrease in ATP-induced pyroptosis measured as LDH activity at 10 uM preincubated for 1 hr followed by ATP addition measured after 1 hr by colorimetric assay relative to control
Method in brief: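 THP-1 cells were PMA-differentiated and LPS-primed, then pretreated with vehicle or compound (10 µM, 1 h). Pyroptosis was triggered with ATP (5 mM). LDH in supernatant was measured colorimetrically 1 h after ATP and expressed as percent decrease versus vehicle, mean ± SEM of ≥3 experiments.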

Rattus norvegicus [14] = test: Antiinflammatory activity in DNBS-induced Sprague-Dawley rat colitis model assessed as DNBS-induced macroscopic damage score at 25 mg/kg/day, ig administered as suspension in olive oil for 6 days simulatneously with 6 days of DNBS-challenge (reference value: 8.6 +/- 0.6); format: functional
Caspase-1 (Homo sapiens) = target: T1, Caspase-1 (Homo sapiens) (UniProt P29466); test: Inhibition of recombinant human caspase-1 at 10 to 100 uM using z-YVAD-AFC as substrate measured every 10 mins for 3 hrs by fluorescence analysis
T1 sequence (whole entry): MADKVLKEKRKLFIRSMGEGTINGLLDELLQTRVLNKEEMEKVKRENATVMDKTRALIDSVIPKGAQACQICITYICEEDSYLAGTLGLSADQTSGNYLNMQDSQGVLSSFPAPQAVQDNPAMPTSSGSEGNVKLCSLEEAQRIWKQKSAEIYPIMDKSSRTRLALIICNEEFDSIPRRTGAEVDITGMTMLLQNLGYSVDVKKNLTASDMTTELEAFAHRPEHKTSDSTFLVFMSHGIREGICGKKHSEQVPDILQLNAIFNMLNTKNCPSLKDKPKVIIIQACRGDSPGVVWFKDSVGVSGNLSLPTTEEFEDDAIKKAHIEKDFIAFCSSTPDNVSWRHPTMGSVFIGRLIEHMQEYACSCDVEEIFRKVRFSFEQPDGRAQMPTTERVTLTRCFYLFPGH

Sequence of NACHT, LRR and PYD domains-containing protein 3 (Homo sapiens) (Q96P20 whole entry, the tested form may be a part): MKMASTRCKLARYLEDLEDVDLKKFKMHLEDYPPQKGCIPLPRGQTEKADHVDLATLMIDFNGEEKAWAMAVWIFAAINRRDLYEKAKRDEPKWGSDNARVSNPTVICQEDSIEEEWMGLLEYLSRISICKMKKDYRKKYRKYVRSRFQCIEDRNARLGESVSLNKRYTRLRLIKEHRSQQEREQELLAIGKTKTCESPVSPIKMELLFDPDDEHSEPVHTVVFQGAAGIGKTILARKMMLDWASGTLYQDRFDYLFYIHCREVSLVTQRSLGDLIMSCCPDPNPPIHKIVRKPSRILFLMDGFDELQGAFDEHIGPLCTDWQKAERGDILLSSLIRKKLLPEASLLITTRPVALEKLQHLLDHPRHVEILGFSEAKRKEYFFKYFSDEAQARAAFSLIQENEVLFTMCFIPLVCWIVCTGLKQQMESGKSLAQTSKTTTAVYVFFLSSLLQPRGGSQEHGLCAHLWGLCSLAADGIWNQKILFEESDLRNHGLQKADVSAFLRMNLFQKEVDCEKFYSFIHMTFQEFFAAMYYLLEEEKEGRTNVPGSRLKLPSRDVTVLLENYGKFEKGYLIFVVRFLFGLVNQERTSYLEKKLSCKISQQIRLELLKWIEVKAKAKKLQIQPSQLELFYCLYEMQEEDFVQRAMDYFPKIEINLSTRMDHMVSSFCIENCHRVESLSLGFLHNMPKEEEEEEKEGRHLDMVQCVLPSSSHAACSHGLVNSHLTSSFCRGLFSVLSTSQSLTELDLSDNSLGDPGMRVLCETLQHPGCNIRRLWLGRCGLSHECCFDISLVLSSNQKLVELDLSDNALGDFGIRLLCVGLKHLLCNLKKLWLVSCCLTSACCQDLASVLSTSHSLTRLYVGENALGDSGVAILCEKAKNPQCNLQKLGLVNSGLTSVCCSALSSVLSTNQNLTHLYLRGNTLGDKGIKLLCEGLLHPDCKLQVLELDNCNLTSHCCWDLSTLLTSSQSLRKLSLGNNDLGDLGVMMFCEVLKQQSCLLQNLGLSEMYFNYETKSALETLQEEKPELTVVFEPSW
Sequence of NACHT, LRR and PYD domains-containing protein 3 (Mus musculus) (Q8R4B8 whole entry, the tested form may be a part): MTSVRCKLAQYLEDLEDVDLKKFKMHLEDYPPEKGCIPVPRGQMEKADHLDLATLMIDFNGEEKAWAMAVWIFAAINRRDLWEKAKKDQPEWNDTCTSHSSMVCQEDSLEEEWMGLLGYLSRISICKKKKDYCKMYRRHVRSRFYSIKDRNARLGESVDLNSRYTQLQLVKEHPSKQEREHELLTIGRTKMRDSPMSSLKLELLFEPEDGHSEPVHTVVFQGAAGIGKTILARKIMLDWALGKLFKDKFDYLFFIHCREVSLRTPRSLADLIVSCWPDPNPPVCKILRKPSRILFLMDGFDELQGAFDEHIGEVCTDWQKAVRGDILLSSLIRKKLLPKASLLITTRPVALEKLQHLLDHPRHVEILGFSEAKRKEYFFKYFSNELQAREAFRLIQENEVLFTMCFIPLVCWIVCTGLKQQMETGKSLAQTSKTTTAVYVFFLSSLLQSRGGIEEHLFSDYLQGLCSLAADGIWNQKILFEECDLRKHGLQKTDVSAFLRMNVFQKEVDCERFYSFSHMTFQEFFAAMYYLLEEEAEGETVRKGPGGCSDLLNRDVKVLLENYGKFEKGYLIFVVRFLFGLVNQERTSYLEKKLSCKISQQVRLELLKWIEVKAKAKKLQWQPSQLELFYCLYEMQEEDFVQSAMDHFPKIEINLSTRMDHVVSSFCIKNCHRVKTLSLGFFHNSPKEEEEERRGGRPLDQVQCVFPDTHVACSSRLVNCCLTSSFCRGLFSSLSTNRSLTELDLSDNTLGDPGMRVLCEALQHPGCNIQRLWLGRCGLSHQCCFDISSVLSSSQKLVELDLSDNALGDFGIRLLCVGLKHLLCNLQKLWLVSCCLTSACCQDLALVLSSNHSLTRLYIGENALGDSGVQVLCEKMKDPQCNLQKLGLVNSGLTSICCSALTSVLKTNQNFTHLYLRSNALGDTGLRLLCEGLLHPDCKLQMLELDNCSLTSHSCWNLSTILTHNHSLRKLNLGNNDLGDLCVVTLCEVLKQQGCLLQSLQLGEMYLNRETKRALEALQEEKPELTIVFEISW

inhibition (Mus musculus [1]): Active
inhibition [2]: Active
inhibition [4]: 45%
solubility at 24 h [5]: 6 µg/mL (≈ 26.7 µM)
inhibition (Mus musculus [6]): Active
inhibition [9]: Active
inhibition [11]: 40%
inhibition [13]: 33.6%
inhibition (Caspase-1 (Homo sapiens)): inactive
Structure (SMILES): C=C(Cc1ccccc1Cl)C(=O)OCC
Stability [3]: 77.5%
Activity (HEK293): Non-Toxic
Activity (Rattus norvegicus [7]): Dose-dependent effect
Drug metabolism [8]: Metabolite not detected
Activity (Rattus norvegicus [10]): 3.3 pg/mg
Activity (Rattus norvegicus [12]): 2.7 pg/mg
Activity_index (Rattus norvegicus [14]): 3.1
